hERG rescue – shields human hERG channel from block by proarrhythmic agents; Q12809; CHO-hERG, FluxOR thallium flux, dofetilide IC70 present; activation (rescue from dofetilide block), less the hit threshold, % at 10 µM; actives 0.51% (n = 310,000);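 active = activation above the mean of controls blocked by dofetilide plus 5 SD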;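 also: thallium influx through hERG after potassium depolarization seen as dye fluorescence rise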
KCNK3 inh – human KCNK3 channel inhibition, primary screen; O14649; CHO-KCNK3 thallium flux, FluxOR fluorescence; stronger effect = lower value; B-score at 10 µM; actives 0.84% (n = 340,000);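 active = B-score under library mean minus 4 SD, starting fluorescence ratio at most library mean plus 5 SD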;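 also: more negative B-score means stronger inhibition of thallium flux through KCNK3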
KCNQ1 act – human KCNQ1 channel potentiation or activation; P51787; CHO-K1 KCNQ1, thallium flux FluxOR fluorescence; stronger effect = higher value; B-score at 10 µM; actives 0.35% (n = 310,000); AID 2648;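 active = fluorescence ratio B-score, a plate-corrected score, at least three library SD, with initial intensity B-score within 5 SD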
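Schedule – 37 °C overnight plating, 90-min dark dye load, 20-min compound pretreatment · System – stable KCNQ1 CHO-K1 line · Probe or stimulus – thallium- and potassium-containing depolarizing buffer · Measured by – kinetic FluxOR fluorescence, 10 s baseline plus 110 s post-stimulus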
KCNK9 inh – inhibitors of human KCNK9 two-pore domain potassium channel; AID 488922; HEK293 KCNK9, FluxOR thallium flux fluorescence; stronger effect = lower value; Q9NPC2; actives 1.2% (n = 310,000); B-score at 10 µM;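 active = ratio B-score over 3 SD below the library mean, with starting fluorescence within 5 SD of its mean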;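 also: negative B-score means less thallium flux so channel inhibition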
Target sequence (Q9NPC2 whole entry, looked up, the tested form may be a part): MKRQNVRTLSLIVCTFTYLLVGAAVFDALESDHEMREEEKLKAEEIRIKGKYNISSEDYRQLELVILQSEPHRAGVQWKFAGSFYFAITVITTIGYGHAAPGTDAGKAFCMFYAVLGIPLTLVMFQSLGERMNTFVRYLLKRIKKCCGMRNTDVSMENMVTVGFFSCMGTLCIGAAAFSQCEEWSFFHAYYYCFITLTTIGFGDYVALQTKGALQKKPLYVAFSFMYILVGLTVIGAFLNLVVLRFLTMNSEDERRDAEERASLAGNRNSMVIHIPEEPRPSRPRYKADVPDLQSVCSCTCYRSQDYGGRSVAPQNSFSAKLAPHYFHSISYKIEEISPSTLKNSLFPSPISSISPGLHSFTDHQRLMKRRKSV
KCNQ1 inh – inhibitors of human KCNQ1 potassium channel; P51787; B-score at 10 µM; CHO-K1 KCNQ1, FluxOR thallium flux fluorescence; stronger effect = higher value; actives 1.3% (n = 310,000);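 active = compounds whose thallium flux B-score, printed positive for inhibition, exceeds three library SD while starting fluorescence stays within three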;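 also: channel opened by potassium depolarization with thallium stimulus after 20 min compound exposure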
KCNK9 block conf – human KCNK9 inhibitor confirmation | actives 43% (n = 4,900) | inhibition, % at 10 µM | HEK293 KCNK9 cells, FluxOR thallium flux fluorescence | AID 492992 | shares compounds with KCNK9 inh;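 active = thallium signal inhibited by more than 5 SD of the compound-free buffer control wells, on both duplicate plates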
Kir21 sel – selectivity of KCNK9 modulators against mouse Kir2.1; shares compounds with KCNK9 inh; Kir2.1 cells, FluxOR thallium flux fluorescence; inhibition, % at 10 µM; actives 4% (n = 4,900); AID 492993;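 active = thallium signal drop more than 5 SD beyond the mean of the no-compound control wells, seen in both duplicate plates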;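 also: signal is fluorescence rise after thallium addition divided by baseline fluorescence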
HEK293 Tl ctr – second counter-screen for KCNK9 modulators: effect in non-induced cells | non-induced KCNK9-HEK293, FluxOR thallium flux | inhibition, % at 10 µM | shares compounds with KCNK9 inh | AID 492997 | actives 40% (n = 4,900);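 active = thallium signal drop beyond 5 SD of the untreated control mean, on both duplicate plates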
Each line names hits and unclear results; the compound was inactive in the other large screens (follow-up assays come after a bar, where shown). Only some compounds are listed: those with a hit (about 3.1% of all), similar ones and a draw of the others.

COc1ccc(C(=O)/C(=C/O)N=Nc2ccc(F)cc2)cc1	KCNK9 inh -12 | KCNK9 block conf inactive | Kir21 sel inactive | HEK293 Tl ctr inactive
CCOC(=O)C1=C(C)N=c2s/c(=C\c3ccc(OCC(=O)O)cc3)c(=O)n2C1c1ccc(OC(C)C)cc1 (configuration not stated)	none | KCNK9 block conf inactive | Kir21 sel inactive | HEK293 Tl ctr inactive
CCOc1ccc(N(C)S(=O)(=O)c2cc(-c3cc(C)no3)ccc2C(C)C)cc1	KCNK9 inh -9.53 | KCNK9 block conf 51.5% | Kir21 sel inactive | HEK293 Tl ctr 42.0%
CCOC(=O)COc1cc(-n2c(=S)[nH]c3cc(OC)c(OC)cc3c2=O)c(Cl)cc1Cl	KCNQ1 act 16, KCNK9 inh -13 | KCNK9 block conf 54% | Kir21 sel inactive | HEK293 Tl ctr inactive
S=C1NC[C@H](c2ccccc2)N1CCCCC1CCCCC1	none
C=CCC1(CC=C)CCCN1C(=O)c1cc(COc2cccc(C(F)(F)F)c2)on1	none | KCNK9 block conf inactive | Kir21 sel inactive | HEK293 Tl ctr inactive
O=S(=O)(c1ccc(F)c(F)c1)N1CCN(CCc2ccccc2)CC1	none | KCNK9 block conf inactive | Kir21 sel inactive | HEK293 Tl ctr inactive
COc1ccc(C(C)=O)cc1CSc1nc2ccccc2c(=O)n1-c1ccccc1C	KCNK9 inh -9 | KCNK9 block conf 32% | Kir21 sel inactive | HEK293 Tl ctr 32%
CN(c1ccc(OCC(=O)OCC(=O)Nc2ccc(F)cc2)cc1)S(=O)(=O)c1ccc(Cl)cc1	none
O=C(O)c1cc(-n2[nH]c(=O)c3ccccc3c2=O)ccc1Cl	none
COc1ccc(-c2noc(=O)n2Cc2ccccc2Cl)cc1	none
Cn1nc(-c2ccccc2)c(-c2nc(-c3ccccc3Cl)no2)c1Cl	KCNK9 inh -10 | KCNK9 block conf 41% | Kir21 sel inactive | HEK293 Tl ctr 32%
COc1ccc(N2C(=O)CSC23C(=O)N2c4c(cccc43)C(C)=CC2(C)C)cc1 (configuration not stated)	KCNK9 inh -8.6 | KCNK9 block conf inactive | Kir21 sel inactive | HEK293 Tl ctr 46%
Cc1ccc(OCc2cc(C(=O)N3CCC(C(O)C(C)C)CC3)no2)cc1C (configuration not stated)	none
c1ccc(CCN(Cc2ccccc2)Cc2nc(C3CC3)no2)cc1	KCNK9 inh -9.56 | KCNK9 block conf inactive | Kir21 sel inactive | HEK293 Tl ctr 38.0%
Cc1ccc(Sc2c(C#N)c(-c3ccccc3)nn2C)cc1	KCNK9 inh -9.8, KCNQ1 inh 6 | KCNK9 block conf 56% | Kir21 sel inactive | HEK293 Tl ctr 40%
Cc1ccc(C)c(OCC(=O)N2CCc3ccccc3C2)c1	none | KCNK9 block conf inactive | Kir21 sel inactive | HEK293 Tl ctr inactive
O=[N+]([O-])c1cccc(-c2nc(-c3ccccc3)c(-c3cccs3)[nH]2)c1	none
CCC1=NN(C(=O)Cc2ccc([N+](=O)[O-])cc2)C(O)(C(F)(F)F)C1 (configuration not stated)	none
CN(c1ccccc1)S(=O)(=O)c1cccc(C(=O)NCCCN2CCCC2=O)c1	none
Cc1c(C)n(C(=O)CN2CCN(c3ccccn3)CC2)c2ccccc12	none | KCNK9 block conf inactive | Kir21 sel inactive | HEK293 Tl ctr inactive
COc1ccc([C@@H]2[C@@H]3C(=O)N(C(C)(C)C)C(=O)[C@@H]3[C@]3(Cc4ccc(Cl)cc4)C(=O)N(c4cccc(F)c4)C(=O)N23)cc1	none (no result: hERG rescue, KCNQ1 act, KCNK9 inh, KCNQ1 inh)
O=C(NCCNc1ccc([N+](=O)[O-])cc1C(F)(F)F)c1ccccc1F	none | KCNK9 block conf inactive | Kir21 sel inactive | HEK293 Tl ctr inactive
COc1ccc(S(=O)(=O)N2CCCCC2)cc1NC(=O)CCC(=O)N1CCC(c2ccccc2)=N1	none (no result: hERG rescue, KCNQ1 act, KCNK9 inh, KCNQ1 inh)
CCOC(=O)[C@@H]1[C@H]2COc3ccc(Br)cc3[C@H]2N2C(=O)N(c3ccc(Cl)cc3)C(=O)[C@]12C	none (no result: hERG rescue, KCNQ1 act, KCNK9 inh, KCNQ1 inh)
CN1CCN(S(=O)(=O)c2ccc3c(c2)NC(=O)CS3)CC1	none
COc1ccc(NCc2nc3ccccc3n2CCOc2ccc(C)cc2)cc1	KCNK9 inh -11 | KCNK9 block conf 70% | Kir21 sel 48% | HEK293 Tl ctr 52%
S=C(c1c[nH]c2ccc(Br)cc12)N1CCOCC1	KCNK9 inh -8.72 | KCNK9 block conf 50.0% | Kir21 sel inactive | HEK293 Tl ctr inactive
CC(=O)Nc1ccc(S[C@@H](CCN2CC[C@H](C(C)(C)C)CCC2=O)c2ccccc2)cc1	none (no result: hERG rescue, KCNQ1 act, KCNK9 inh, KCNQ1 inh)
CC(C)(Oc1ccc(Cl)cc1)C(=O)NC1CC1	none
Cc1ccccc1N1CCN(C2CCCN(C(=O)c3cnsn3)C2)CC1 (configuration not stated)	none | KCNK9 block conf inactive | Kir21 sel inactive | HEK293 Tl ctr inactive
COc1ccc(/C=C2\Sc3ccc(C(=O)N4CCc5ccccc5C4)cc3N(C)C2=O)cc1	none (no result: KCNK3 inh)
Cc1ccccc1N1CCN(C2CCCN(C(=O)c3ccc(Cl)s3)C2)CC1 (configuration not stated)	none | KCNK9 block conf inactive | Kir21 sel inactive | HEK293 Tl ctr inactive
CNc1nc(Nc2ccc(C(C)=O)cc2)nc(OC(C(F)(F)F)C(F)(F)F)n1	none
CC(C)CC(=O)C1CCCN(C(=O)c2ccc3oc(Cc4ccccc4)nc3c2)C1 (configuration not stated)	none | KCNK9 block conf inactive | Kir21 sel inactive | HEK293 Tl ctr inactive
COc1ccccc1-n1cc(-c2ccccc2)c2c(=S)nc[nH]c21	none
CN(C)c1oc(/C=C/c2cccs2)nc1S(=O)(=O)c1ccccc1	KCNK9 inh -8.1 | KCNK9 block conf 42% | Kir21 sel inactive | HEK293 Tl ctr inactive
CCOc1ccccc1C(=O)Nc1ccc(C(=O)c2ccccc2)cc1	KCNK9 inh -13 | KCNK9 block conf 76% | Kir21 sel inactive | HEK293 Tl ctr 32%
Cc1ccc([N+](=O)[O-])cc1NC(=O)CN(C(=O)c1ccccc1Cl)C1CCCCC1	KCNK9 inh -9.6 | KCNK9 block conf 50% | Kir21 sel inactive | HEK293 Tl ctr inactive
Fc1cccc(-c2cc3nc4c(c(N5CCC6(CC5)OCCO6)n3n2)CCCC4)c1	KCNK9 inh -8.4 | KCNK9 block conf inactive | Kir21 sel inactive | HEK293 Tl ctr inactive
Cc1nc(C(=O)N2CCCC(N3CCN(c4ccccc4C)CC3)C2)cs1 (configuration not stated)	none | KCNK9 block conf inactive | Kir21 sel inactive | HEK293 Tl ctr inactive
O=C(CC1C(=O)NCCN1Cc1cccc(F)c1)NC1CCCCCC1 (configuration not stated)	none
CCN(CC)CCNC(=S)Nc1ccc2nc(N3CCCC3)cc(C)c2c1	KCNK9 inh -9.4 | KCNK9 block conf inactive | Kir21 sel inactive | HEK293 Tl ctr inactive
Cc1cccc2c(N=O)c(O)n(CCc3ccccc3)c12	none
COc1ccc(OC)c(C(c2nnnn2C2CCCC2)N2CCN(c3ccccc3)CC2)c1 (configuration not stated)	KCNK9 inh -8.6 | KCNK9 block conf 58% | Kir21 sel inactive | HEK293 Tl ctr 43%
COc1ccc([C@H]2CC(=O)C=C(c3ccc(C(=O)O)cc3)C2)cc1OC	none (no result: hERG rescue, KCNQ1 act, KCNK9 inh, KCNQ1 inh)
Cc1cccc(/N=C/c2nc(-c3ccccc3Br)oc2O)n1	none
Cc1cc(NC(=O)c2cccc3c2C(=O)N(C2CCCCC2)C3)ccc1Br	none
COc1ccc(Cl)cc1NC(=O)CN(C)C(C)C(=O)NC(=O)NC1CCCCC1 (configuration not stated)	none | KCNK9 block conf inactive | Kir21 sel inactive | HEK293 Tl ctr inactive

High-throughput results deposited in PubChem BioAssay by Johns Hopkins Ion Channel Center.
